Drawing on ChEMBL document CHEMBL1649336, “Isolation and characterization of minor analogues of silvestrol and other constituents from a large-scale re-collection of Aglaia foveolata” (J Nat Prod, 2010), this text covers EC50 and IC50 for 10 compounds.

Molecules are shown by their SMILES. A value given as a limit tells only on which side of the number the result lay.

One assay has as its system HT-29. Description: Cytotoxicity against human HT-29 cells after 3 days by sulforhodamine B assay. The assay is classed as functional. The following applies: HT-29, 72 h, read-out: ED50 (the source's name). The procedure, abridged:
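HT-29 (ATCC) cells grown in MEME with 10% FBS and antibiotics at 37 °C, 5% CO2, used one day after a medium change at 60–70% confluence. 9500 cells/well exposed in triplicate to serial dilutions (10% DMSO vehicle, also the control) for 3 days. Cells fixed with cold TCA, stained with 0.4% SRB, dye solubilized in 10 mM Tris (pH 10), A515 read. ED50 by nonlinear regression.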
For orientation: Sulforhodamine B stains cellular protein and so reports cell mass.

For the next assay, the target named is Transcription factor p65 (Homo sapiens, UniProt Q04206). Description: Inhibition of NF-kappaB p65 isolated from nuclear extract of human HeLa cells assessed as blockade of binding to biotinylated consesus sequence by chemiluminescence assay. Format: cell-free.
Chain of Transcription factor p65 (Q04206 whole entry): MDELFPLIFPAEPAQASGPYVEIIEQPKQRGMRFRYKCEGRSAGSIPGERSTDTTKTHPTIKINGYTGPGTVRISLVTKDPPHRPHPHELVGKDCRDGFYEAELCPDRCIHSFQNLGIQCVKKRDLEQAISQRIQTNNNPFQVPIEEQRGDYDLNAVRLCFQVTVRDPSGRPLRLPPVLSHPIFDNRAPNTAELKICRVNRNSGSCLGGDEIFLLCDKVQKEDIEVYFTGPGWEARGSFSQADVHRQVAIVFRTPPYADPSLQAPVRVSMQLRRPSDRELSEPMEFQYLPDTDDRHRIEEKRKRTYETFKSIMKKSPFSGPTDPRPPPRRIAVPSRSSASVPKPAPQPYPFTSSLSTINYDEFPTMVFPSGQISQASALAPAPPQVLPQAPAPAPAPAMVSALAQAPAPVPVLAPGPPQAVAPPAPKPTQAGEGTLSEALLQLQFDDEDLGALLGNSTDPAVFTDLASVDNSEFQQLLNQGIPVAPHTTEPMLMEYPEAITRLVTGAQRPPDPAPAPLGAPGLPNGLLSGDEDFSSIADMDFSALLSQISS

Turning to `COC(=O)[C@H]1[C@@H](O)[C@@]2(O)c3c(OC)cc(O[C@@H]4O[C@@H]([C@H](O)CO)CO[C@@H]4OC)cc3O[C@@]2(c2ccc(OC)cc2)[C@@H]1c1ccccc1`, the EC50 in the assay with HT-29 turned out to be 2290 nM.

`COC(=O)[C@H]1[C@@H](O)[C@@]2(O)c3c(OC)cc(O[C@@H]4O[C@@H]([C@@H](O)CO)CO[C@@H]4OC)cc3O[C@@]2(c2ccc(OC)cc2)[C@@H]1c1ccccc1`: the EC50 with HT-29 is 1070 nM.

In the case of `CC(C)(O)[C@@H]1CC[C@@]2(O)CC[C@]3(C)[C@H](CC[C@@H]4[C@@]5(C)CCC(=O)C(C)(C)[C@H]5CC[C@]43C)[C@H]2O1`, at Transcription factor p65, the IC50 was greater than 20000 nM. Moreover, in the assay with HT-29, the EC50 is greater than 10000 nM.

`CC(C)(O)[C@@H]1CC[C@](C)([C@H]2CC[C@]3(C)[C@@H]2CC[C@@H]2[C@@]4(C)CCC(=O)OC(C)(C)[C@@H]4CC[C@]23C)O1`: on Transcription factor p65, the half-maximal inhibitory concentration (IC50) is greater than 20000 nM. Moreover, the EC50 in the assay with HT-29 was greater than 10000 nM.

Take `CC(C)(O)[C@@H]1CC[C@@](C)([C@H]2CC[C@]3(C)[C@@H]2CC[C@@H]2[C@@]4(C)CCC(=O)OC(C)(C)[C@@H]4CC[C@]23C)O1`: at Transcription factor p65, the IC50 was greater than 20000 nM. In the assay on HT-29, the EC50 is greater than 10000 nM.

Consider `CC(C)C1=CC2=C(CO)C(=O)C[C@@H](O)[C@]2(C)CC1`, for which the IC50 at Transcription factor p65 is greater than 20000 nM. In addition, the EC50 with HT-29 is greater than 10000 nM.

Consider `COC(=O)[C@H]1[C@@H](O)[C@@]2(O)c3c(OC)cc(O[C@@H]4O[C@@H]([C@@H](O)CO)CO[C@H]4OC)cc3O[C@@]2(c2ccc(OC)cc2)[C@@H]1c1ccccc1` [2'-EPISILVESTROL], for which the EC50 with HT-29 was 1 nM.

Consider `CC[C@@]1(O)C(=O)OCc2c1cc1n(c2=O)Cc2cc3ccccc3nc2-1` [CAMPTOTHECIN], for which, in the assay on HT-29, the EC50 was 60 nM.

Take `CC(=O)O[C@H]1C(=O)[C@@]2(C)[C@H]([C@H](OC(=O)c3ccccc3)[C@]3(O)C[C@H](OC(=O)[C@H](O)[C@@H](NC(=O)c4ccccc4)c4ccccc4)C(C)=C1C3(C)C)[C@]1(OC(C)=O)CO[C@@H]1C[C@@H]2O` [PACLITAXEL]: the EC50 in the assay with HT-29 turned out to be 0.6 nM.

Turning to `COC(=O)[C@H]1[C@@H](O)[C@@]2(O)c3c(OC)cc(O[C@@H]4O[C@@H]([C@H](O)CO)CO[C@H]4OC)cc3O[C@@]2(c2ccc(OC)cc2)[C@@H]1c1ccccc1` [SILVESTROL], the half-maximal inhibitory concentration (IC50) at Transcription factor p65 was greater than 20000 nM. Besides, in the assay on HT-29, the EC50 amounted to 0.7 nM.

By IC50 is commonly meant the point on the concentration scale where inhibition reaches its midpoint.
